The full list was thinned out, with hits kept by preference.
PTEN del growth: growth suppression of PTEN-null HCT116, primary screen, cell-based, CellTiter-Glo; HCT116 PTEN-null viability, 60 h; hits give low values; viability, % at 10 µM; actives 1.2% (n = 140,000); AID 827, 2007;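 active means viability at or below a set limit, 4 SD under the median of all tested compounds, cut at about 3.7% in these data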;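 further: PTEN knockout HCT116 line with beta catenin targeted HCT116 as companion control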
HCT116 bCat-KO: primary screen for growth suppressors in beta-catenin knockout HCT116 cells (colon tumor, human). viability, % at 10 µM. actives 1.5% (n = 140,000). HCT116 beta-catenin knockout viability, CellTiter-Glo, 60 h; hits give low values. AID 818, 2007;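 active means viability at or under a set limit, the compound median less 4 SD, cut at about 6% in these data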
Lung fibro prol: antiproliferative effect on LL 47 fibroblasts – human, LL 47 cells, CellTiter-Glo luminescence, primary screen. LL 47 human lung fibroblast viability, ATP luminescence; hits give low values. viability, % at 10 µM. actives 1.1% (n = 85,000). AID 719, 2007;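 active means viability at or below 50% in the single dose screen; inactive means viability above 50%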;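 further: compound exposure lasted 72 h before the ATP readout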
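Signal: luminescent ATP detection, CellTiter-Glo; assay system: LL 47 human lung fibroblasts; input: 1,150 cells/well; incubation: overnight cell rest, 72 h compound treatment at 37 °C; measure: % viability versus median cells-only luminescence; medium: IMEM growth medium with 15% fetal bovine serum; dosing: compound addition at 0.1% DMSO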
HUVEC inhibit: inhibitors of HUVEC proliferation, primary screen, cell-based, 384-well. CellTiter-Glo luminescence, 72 h; hits give low values. viability, % at 10 µM (by protocol). actives 1.1% (n = 86,000);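 active means viability at or below 30%; inactive means viability above 30%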
H69AR growth 86K: proliferation blockers of H69AR lung cancer cells, primary screen, cell-based, human, 86K library | H69AR lung tumor viability, ATP luminescence, 72 h; hits give low values | viability, % at 10 µM | AID 598, 2007 | actives 6% (n = 85,000);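 active means viability at or below 40%; inactive means viability above 40%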;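 further: multidrug resistant small cell line overexpressing MRP-1 efflux transporter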
Large screens that a line does not name were inactive.

COc1cccc2cc(C(N)=O)/c(=N/NC(=O)COc3ccc(Cl)cc3)oc12	none (no result: Lung fibro prol, HUVEC inhibit, H69AR growth 86K)
CN1CCN(c2cc3c(c4c2[nH]c2ccccc24)C(=O)CC(C)(C)C3)CC1	PTEN del growth 1.8, HCT116 bCat-KO 1.4, Lung fibro prol 18.7, HUVEC inhibit 3.3, H69AR growth 86K 0.9
CCc1ccc2[nH]c(=O)c(CN(Cc3ccc4c(c3)OCO4)Cc3nnnn3C3CCCC3)cc2c1	H69AR growth 86K 4.8
Cc1cccc(NC(=O)C2CCCN2S(=O)(=O)c2cccc3cccnc23)c1 (configuration not stated)	none
COC(=O)c1cc(N2C(=O)C3C(C2=O)C2(C)C=CC3(C)O2)ccc1Cl (configuration not stated)	H69AR growth 86K 0.7
COc1ccccc1CCC(=O)Nc1nc2ccccc2[nH]1	H69AR growth 86K 21
COc1ccccc1CN(Cc1cc2cc(C)ccc2[nH]c1=O)Cc1nnnn1Cc1ccco1	H69AR growth 86K 37.7
COc1ccc(NS(=O)(=O)c2cc(C)ccc2NC(=O)c2cc(C)oc2C)cc1	H69AR growth 86K 29.4
CCN1CCc2c(C#N)c(N3CCCCC3)nc(NCc3ccccc3)c2C1	PTEN del growth 0.9, HCT116 bCat-KO 1.2
Cc1oc(-c2cccc(Cl)c2)nc1CN1CCC(C(=O)N2CCN(c3ccccn3)CC2)CC1	H69AR growth 86K 33 (no result: PTEN del growth, HCT116 bCat-KO)
Cc1nc2ccccn2c1C(=O)N=Nc1c(O)n(CCC(C)C)c2ccccc12	none (no result: Lung fibro prol, HUVEC inhibit, H69AR growth 86K)
CCOc1ccc(CCNC(=O)C2CCN(c3nnc(-n4cccc4)s3)CC2)cc1OCC	H69AR growth 86K 39.7
Cc1cc(S(=O)(=O)Nc2cc(C)c(O)c(C)c2)c(C)s1	PTEN del growth 2.1, HCT116 bCat-KO 1.9
Cc1ccccc1NC(=O)C1CCCN1/C=C/C(=O)C(F)(F)F (configuration not stated)	none (no result: Lung fibro prol, HUVEC inhibit, H69AR growth 86K)
COc1ccc2nc(NC(=O)c3cc(C)oc3C)sc2c1	none
O=C(CCn1c(=O)oc2ccccc21)NCc1cccs1	none
CN(C)CCNC(=O)/C(=C/c1ccc(-c2cccc([N+](=O)[O-])c2)o1)NC(=O)c1ccccc1	none (no result: Lung fibro prol, HUVEC inhibit, H69AR growth 86K)
Cc1ccc(OCc2nnc(SCc3nc4ccccc4[nH]3)n2Cc2ccco2)cc1	none
CN1C(=O)CC(C(=O)Nc2ccc(F)cc2)SC1=Nc1ccc2c(c1)OCO2 (configuration not stated)	none
CC1=CC(C)(C)N(S(=O)(=O)c2ccc(F)cc2)c2ccccc21	H69AR growth 86K 19
Cc1ccsc1C1NC(=O)c2c(sc3c2CCCC3)N1 (configuration not stated)	none (no result: Lung fibro prol, HUVEC inhibit, H69AR growth 86K)
COc1ccccc1-c1cc(-c2cc(Cl)ccc2O)n[nH]1	none
CCCCCC(=O)Nc1nc2ccccc2[nH]1	H69AR growth 86K 31
COc1ccccc1N1CCN(CC(=O)c2c(C)n(C)c3ccccc23)CC1	none
CCn1cc(C(=O)NCc2ccc3c(c2)OCO3)c(=O)c2cc(F)c(N3CCN(C(=O)c4ccco4)CC3)cc21	HUVEC inhibit 16.1, H69AR growth 86K 0.1
O=C(CSC1=NCCS1)Nc1ccnc2ccccc12	none
CN1CCN(C(=O)c2cn(C)c3ccc(S(=O)(=O)N(C)C4CCCCC4)cc3c2=O)CC1	none
Cc1ccc(NC(=O)CN(C)C(=O)CCC(=O)c2cccs2)cc1	none (no result: Lung fibro prol, HUVEC inhibit, H69AR growth 86K)
O=C(N/N=C\C=C\c1ccco1)c1cc(-c2ccc3ccccc3c2)n[nH]1	PTEN del growth 3.6 (no result: Lung fibro prol, HUVEC inhibit, H69AR growth 86K)
Cn1cc([N+](=O)[O-])c(C(=O)Nc2cc(Oc3ccccc3)cc([N+](=O)[O-])c2)n1	PTEN del growth 1.7, HCT116 bCat-KO 1.6 (no result: Lung fibro prol, HUVEC inhibit, H69AR growth 86K)
CCN(CC)S(=O)(=O)c1ccc(C(=O)N2CCCCC2)cc1	none
Cc1ccc(Cl)c(OCC(=O)OCC(=O)NC2CCCc3ccccc32)c1 (configuration not stated)	none (no result: Lung fibro prol, HUVEC inhibit, H69AR growth 86K)
CC(=O)Nc1c(C(=O)C2CC2)oc2ccccc12	none
CCCn1c(/N=C/c2cc(OC)ccc2O)nc2ccccc21	H69AR growth 86K 39.6
COc1ccc2nc(NC(=O)c3cccc(OCc4c(C)noc4C)c3)sc2c1	H69AR growth 86K 21
COc1ccc(C(C)(C)C)cc1NC(=O)c1cc(S(=O)(=O)N(C)C)ccc1N1CCCC1	none (no result: Lung fibro prol, HUVEC inhibit, H69AR growth 86K)
Cc1[nH]n2c(=O)cc(C(C)C)nc2c1-c1ccccc1	H69AR growth 86K 14
Cc1ccc(C)c2[nH]c(=O)c(CN(Cc3ccco3)S(=O)(=O)c3ccc4c(c3)OCCO4)cc12	none
COc1ccc2nc(NC(=O)c3ccoc3C)sc2c1	H69AR growth 86K 23
COc1ccccc1N1CCN(C(=O)c2oc3ccccc3c2C)CC1	H69AR growth 86K 17.5 (no result: PTEN del growth, HCT116 bCat-KO)
CC(=O)Nc1ccc(NC(=O)Cn2cnc3c(cnn3C(C)(C)C)c2=O)cc1	none
CN1CCN(Cc2cc(Cl)c3cccnc3c2OC(=O)c2cccs2)CC1	HCT116 bCat-KO 3.7 (no result: Lung fibro prol, HUVEC inhibit, H69AR growth 86K)
COc1ccc(-c2csc(N(CCCN(C)C)C(=O)c3cccs3)n2)cc1	H69AR growth 86K 22.0
CCc1ccc2[nH]c(=O)c(CN(Cc3ccco3)S(=O)(=O)c3ccc4c(c3)OCCO4)cc2c1	H69AR growth 86K 23
Cn1c(C(=O)OC(C(=O)NC2CCCCC2)c2ccncc2)cc2sccc21 (configuration not stated)	H69AR growth 86K 23.1
CCOC(=O)C1=C(Cc2ccc(Cl)cc2)C(=O)c2ccccc2C1=O	HUVEC inhibit 20.6, H69AR growth 86K 1.9
O=C(CN1CCN(S(=O)(=O)c2ccc(Cl)cc2)CC1)Nc1ccc2c(c1)OCCO2	none
CCOCc1c(C(=O)OCC(=O)Nc2ccc(C)c(S(=O)(=O)N(C)C)c2)oc2ccccc12	none (no result: Lung fibro prol, HUVEC inhibit, H69AR growth 86K)
c1ccc2c(c1)OCC(c1csc3ncnc(N4CCCCC4)c13)O2 (configuration not stated)	none (no result: Lung fibro prol)
COc1cc(NC(=O)c2cc(-c3cccc(O)c3)on2)cc(OC)c1OC	H69AR growth 86K 28
Cc1cc(C)nc(SC2CCCCC2NS(=O)(=O)c2ccccc2)n1 (configuration not stated)	none (no result: Lung fibro prol, HUVEC inhibit, H69AR growth 86K)
Clc1cccc2sc(N3CCCCC3)nc12	none (no result: Lung fibro prol, HUVEC inhibit, H69AR growth 86K)
O=C(CCSCCc1ccccn1)Nc1c(F)c(F)c(F)c(F)c1F	none (no result: Lung fibro prol, HUVEC inhibit, H69AR growth 86K)
CCOc1ccc(C(=O)Nc2c(C(N)=O)oc3ccccc23)cc1	none
C(=C\c1ccccc1)/CSc1nnc(-c2cnccn2)n1Cc1ccco1	H69AR growth 86K 29
COc1ccccc1CNC(=O)C(NS(=O)(=O)c1ccc2c(c1)OCCO2)C(C)C (configuration not stated)	none (no result: Lung fibro prol, HUVEC inhibit, H69AR growth 86K)
CCCc1nc2sc3c(SCC(=O)NCc4ccco4)ncnc3c2c2c1CCC2	H69AR growth 86K 8.6
O=C(Oc1cccc2cccnc12)c1ccc2c(c1)OCCO2	PTEN del growth 2.5, HCT116 bCat-KO 4.8, Lung fibro prol 3.2, H69AR growth 86K 29.1
O=C(NNC1=C(C(=O)C(F)(F)F)CCC1)c1ccccc1Cl	HUVEC inhibit 14.8
CCOc1cc2[nH]c(=O)n(Cc3ccc(C(=O)NCCOC)cc3)c(=O)c2cc1OCC	none
O=C(CCSCCc1ccccn1)Nc1ccc(Br)cn1	none
Cn1c(=O)n(Cc2ccccc2F)c(=O)c2c1nc1n2CCCN1CCc1ccccc1	none (no result: H69AR growth 86K)
COc1cc(CNCCc2ccc(S(N)(=O)=O)cc2)ccc1OCc1ccc(Cl)cc1	PTEN del growth 0.6, HCT116 bCat-KO 0.6 (no result: Lung fibro prol, HUVEC inhibit, H69AR growth 86K)
Cc1c(Cc2c(Cl)cccc2Cl)c(=O)ccn1C(C)c1ccccc1 (configuration not stated)	none (no result: Lung fibro prol, HUVEC inhibit, H69AR growth 86K)
COc1ccc(-c2nc(C#N)c(NCc3ccccc3Cl)o2)cc1	none
